Source: ChEMBL document CHEMBL3808321, “LAT-1 activity of meta-substituted phenylalanine and tyrosine analogs” (Bioorg Med Chem Lett, 2016)

Legend:
[1] = biological target: T1, Large neutral amino acids transporter small subunit 1 (Homo sapiens, UniProt Q01650); test: Substrate activity at human LAT1 expressed in HEK cells assessed as efflux rate of [3H]-gabapentin at 200 uM after 5 to 180 secs by scintillation counting based trans-stimulation assay; type: cell-based; conditions: HEK293
Outline: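 HEK-hLAT1 cells were preloaded with [3H]-gabapentin, then incubated with test agent at 200 μM. Efflux rate (fmol/min) was compared with efflux in the agent's absence and with L-leucine and L-arginine as positive and negative controls and L-phenylalanine and L-tyrosine as parent amino acids. Mean of at least three experiments.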

[2] = biological target: T1, Large neutral amino acids transporter small subunit 1; test: Inhibition of human LAT1 expressed in HEK cells assessed as reduction in uptake of [3H]-gabapentin at 200 uM after 3 mins by scintillation counting based cis-inhibition assay; type: cell-based; conditions: HEK293
Outline: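 HEK cells stably transfected with human LAT-1 cDNA. Test agent at 200 μM competed with [3H]-gabapentin for cellular uptake. Results are % inhibition relative to background signal without inhibitor, with mean of at least three experiments.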

[3] = biological target: T1, Large neutral amino acids transporter small subunit 1; test: Inhibition of human LAT1 expressed in HEK cells assessed as reduction in uptake of [3H]-gabapentin after 3 mins by scintillation counting based cis-inhibition assay; type: cell-based, HEK293

T1 sequence (Q01650 whole entry): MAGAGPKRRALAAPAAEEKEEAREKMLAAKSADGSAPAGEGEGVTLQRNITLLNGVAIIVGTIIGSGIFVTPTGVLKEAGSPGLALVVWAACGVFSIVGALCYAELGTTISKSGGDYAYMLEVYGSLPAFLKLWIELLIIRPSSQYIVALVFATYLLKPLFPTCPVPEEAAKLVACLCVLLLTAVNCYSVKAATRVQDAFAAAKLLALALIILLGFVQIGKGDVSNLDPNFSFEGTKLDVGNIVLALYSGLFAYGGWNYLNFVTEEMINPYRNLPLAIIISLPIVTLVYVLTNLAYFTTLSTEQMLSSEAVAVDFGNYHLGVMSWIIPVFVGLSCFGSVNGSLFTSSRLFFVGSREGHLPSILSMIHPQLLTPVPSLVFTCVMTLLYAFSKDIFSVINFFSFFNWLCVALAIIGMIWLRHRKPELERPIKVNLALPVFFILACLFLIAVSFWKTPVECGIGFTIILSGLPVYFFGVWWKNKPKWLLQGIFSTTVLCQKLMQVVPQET

Structure (SMILES) | Activity [1] [fmol/min] | inhibition [2] [%] | IC50 [3] [µM]
N[C@@H](Cc1cccc(Cl)c1)C(=O)O | 2.6 | 84 | –
N[C@@H](Cc1cccc(F)c1)C(=O)O | 2.3 | 79 | –
Cc1ccc(C[C@H](N)C(=O)O)cc1 | 2.7 | 86 | –
N[C@@H](Cc1cccc(I)c1)C(=O)O | 1.9 | 91 | –
COc1ccc(C[C@H](N)C(=O)O)cc1C | 2.9 | 75 | –
N[C@@H](Cc1ccc(O)c(-c2ccccc2)c1)C(=O)O | 1.2 | 83 | –
N[C@@H](Cc1ccc(O)c(F)c1)C(=O)O | 3 | 63 | –
CCc1cc(C[C@H](N)C(=O)O)ccc1O | 2.4 | 68 | –
N[C@@H](Cc1cccc(Cc2ccccc2)c1)C(=O)O | 0.8 | 98 | 7.3
CC(C)(C)c1cc(C[C@H](N)C(=O)O)ccc1O | 1.5 | 81 | –
CC(C)c1cccc(C[C@H](N)C(=O)O)c1 | 1.7 | 91 | –
N[C@@H](Cc1ccc(O)c(Cl)c1)C(=O)O | 2.7 | 63 | –
N=C(N)NCCC[C@H](N)C(=O)O | 0.8 | 49 | –
CC(C)c1cc(C[C@H](N)C(=O)O)ccc1O | 2.8 | 80 | –
CC(C)C[C@H](N)C(=O)O | 3.5 | 78 | –
N[C@@H](Cc1ccc(O)c(Br)c1)C(=O)O | 1.8 | 86 | –
CC(C)(C)c1cccc(C[C@H](N)C(=O)O)c1 | 1.5 | 87 | –
CCc1cccc(C[C@H](N)C(=O)O)c1 | 3.1 | 77 | –
N[C@@H](Cc1ccc(O)c(I)c1)C(=O)O | 2.4 | 77 | –
N[C@@H](Cc1ccccc1)C(=O)O | 3.6 | 85 | –
N[C@@H](Cc1cccc(Br)c1)C(=O)O | 3 | 86 | –
N[C@@H](Cc1ccc(O)cc1)C(=O)O | 2.1 | 68 | –
N[C@@H](Cc1ccc(O)c(Cc2ccccc2)c1)C(=O)O | 1.3 | 96 | 9.1
N[C@@H](Cc1cccc(-c2ccccc2)c1)C(=O)O | 0.8 | 98 | 6.6
Cc1cc(C[C@H](N)C(=O)O)ccc1O | 3.3 | 56 | –
